Screening data as filed in PubChem BioAssay.
In the library only some 2.3% were active in any assay of this set; here they are far more common.
TRPC6 activator – activators of mouse TRPC6 channel; Q61143; HEK293-TRPC6 membrane potential dye fluorescence; active compounds read high; B-score at 10 µM; 0.13% of 310,000 active; AID 2550;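 active = B-score of the integrated fluorescence ratio above library mean plus 3 SD, and starting fluorescence ratio within library mean plus 5 SD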;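 note: higher score means more depolarization so channel activation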
TRPC4 potent – TRPC4 (mouse) allosteric potentiation; 0.42% of 310,000 active; HEK293 TRPC4beta/mu-opioid, DAMGO EC20, Fluo-4 Ca2+ flux; active compounds read high; B-score at 10 µM; Q9QUQ5;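 active = B-score of calcium response area above 5 SD of library B-scores, with initial fluorescence ratio within 5 SD of library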;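 note: B-score of integrated fluorescence ratio over time as area under calcium response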
Target sequence (Q9QUQ5 whole entry, looked up): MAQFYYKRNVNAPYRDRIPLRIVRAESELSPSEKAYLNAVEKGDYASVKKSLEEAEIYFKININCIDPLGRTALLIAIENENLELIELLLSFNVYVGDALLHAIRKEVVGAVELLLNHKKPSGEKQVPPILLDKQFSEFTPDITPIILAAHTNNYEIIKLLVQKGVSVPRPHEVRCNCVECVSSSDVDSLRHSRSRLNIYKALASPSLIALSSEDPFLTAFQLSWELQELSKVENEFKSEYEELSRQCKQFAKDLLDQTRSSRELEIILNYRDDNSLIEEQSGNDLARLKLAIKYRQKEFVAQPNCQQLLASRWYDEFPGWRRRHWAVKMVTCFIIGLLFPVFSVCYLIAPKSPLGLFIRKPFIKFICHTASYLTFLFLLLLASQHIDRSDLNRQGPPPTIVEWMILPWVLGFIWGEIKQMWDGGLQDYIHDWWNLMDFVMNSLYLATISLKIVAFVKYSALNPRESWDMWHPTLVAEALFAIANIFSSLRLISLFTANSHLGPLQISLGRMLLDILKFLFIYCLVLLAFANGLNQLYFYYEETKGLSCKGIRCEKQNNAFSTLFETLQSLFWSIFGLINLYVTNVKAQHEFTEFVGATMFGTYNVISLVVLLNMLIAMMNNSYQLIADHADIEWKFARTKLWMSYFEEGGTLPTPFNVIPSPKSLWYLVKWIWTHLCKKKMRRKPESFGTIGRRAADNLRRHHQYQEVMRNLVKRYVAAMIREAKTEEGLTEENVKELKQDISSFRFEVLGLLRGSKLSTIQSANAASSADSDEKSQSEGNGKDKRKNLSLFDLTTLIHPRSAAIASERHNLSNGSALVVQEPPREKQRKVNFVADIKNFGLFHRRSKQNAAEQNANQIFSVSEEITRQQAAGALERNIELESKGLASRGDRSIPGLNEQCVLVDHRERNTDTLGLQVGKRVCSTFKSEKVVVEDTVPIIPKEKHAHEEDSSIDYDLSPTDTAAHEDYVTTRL
TRPC4 act – TRPC4 (mouse) channel activation. 0.49% of 310,000 active. HEK293 TRPC4beta/mu-opioid, Fluo4 calcium fluorescence; active compounds read high. B-score at 10 µM. Q9QUQ5;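 active = B-score above 5 SD of library B-scores, and initial fluorescence ratio not above library mean plus 5 SD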;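 note: positive B-score marks a calcium rise read as TRPC4 activation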
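Assay system: HEK293 cells stably co-expressing mouse TRPC4beta and mu-opioid receptor / Timing: Fluo4 dye loading 45 min at room temperature, 110 s recording / Signal: Fluo4 calcium-sensitive dye fluorescence, kinetic, 1 Hz baseline / Read-out: integrated baseline-normalised fluorescence ratio, converted to per-well B score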
TRPC4 block – TRPC4 (mouse) channel inhibition | HEK293 TRPC4beta/mu-opioid, DAMGO-evoked Fluo4 calcium flux; active compounds read low | 0.39% of 300,000 active | B-score at 10 µM | AID 2247;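 active = B-score over 3 SD under the library average, no early fluorescence shift, positive overall ratio signal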
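Assay system: HEK293 cells with stable TRPC4beta plus mu-opioid receptor expression; Probe or stimulus: DAMGO in two steps, submaximal then maximal; Dosing: single-point compound dosing; Measured by: Fluo4 calcium-dye fluorescence, kinetic read; Read-out basis: B score from integrated Fluo4 fluorescence ratio.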
TRPC6 inh – blocks the mouse TRPC6 cation channel. Q61143. HEK293-TRPC6, membrane potential dye, ACh-evoked depolarization; active compounds read low. B-score at 10 µM. 1.1% of 310,000 active. AID 2553;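 active = B-score under library mean minus 3 SD, initial fluorescence not abnormally high, positive integrated signal ratio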;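 note: B-score derived from integrated fluorescence ratio over the kinetic read; more negative B-score means stronger inhibition of depolarization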
TRPC4 sel inh 2 – second check of whether TRPC6 inhibitors also affect mouse TRPC4; shares compounds with TRPC6 inh; inhibition, % at 10 µM; AID 2776; HEK293 TRPC4/MOR, membrane potential dye fluorescence; channel activated by saturating DAMGO dose; 42% of 920 active;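 active = compounds whose fluorescence signal differed from control wells by over 3 SD, either direction, in both duplicate plates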
TRPC4 spec – selectivity of TRPC6 inhibitors: effect on mouse TRPC4. shares compounds with TRPC6 inh. HEK293 TRPC4/mu-opioid, membrane potential fluorescence. activity change, negative = inhibition, % at 10 µM. 61% of 920 active. AID 2777;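 active = rise or fall in signal beyond 3 SD of buffer-only wells in both replicate plates, either sign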;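 note: integrated kinetic ratio of fluorescence range over baseline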
HEK293 MPD ctr 2-1 – parental HEK293 nonspecific activity of TRPC6 inhibitors, second screen. shares compounds with TRPC6 inh. parental HEK293 membrane potential dye fluorescence; maximal acetylcholine challenge after compound addition. signal change vs control, % at 10 µM. 31% of 920 active. AID 2779;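 active = membrane potential signal moving either way by over 3 SD of the maximum-effect control, in both duplicate plates, meaning non-specific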
HEK293 MPD ctr-1 – checks TRPC6 inhibitor effects in parental HEK293 cells | shares compounds with TRPC6 inh | parental HEK293 membrane potential dye fluorescence | membrane potential signal change, % at 10 µM | 60% of 920 active | AID 2780;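 active = membrane potential signal shifting up or down by more than 3 SD of buffer-only wells, on both duplicate plates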
HEK293 MPD ctr-2 – parental HEK293 nonspecific activity of TRPC6 modulators. membrane potential dye fluorescence. 51% of 2,400 active. shares compounds with TRPC6 inh. membrane potential signal change, % at 10 µM. AID 488924;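 active = membrane potential signal moves up or down beyond 5 SD from buffer-only wells, on both duplicate plates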
HEK293 MPD ctr 2-2 – second counter-screen for TRPC6 modulators: effect in parental HEK293 cells. membrane potential dye fluorescence; after compound, maximal acetylcholine stimulation. shares compounds with TRPC6 inh. inhibition, % at 10 µM. 14% of 2,400 active;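 active = membrane potential signal drops by more than 5 SD from the mean control signal, in both duplicate plates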;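 note: plate controls were acetylcholine ECmax control wells for no effect and buffer only wells for full effect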
TRPC4 ctr mod – mouse TRPC4 off-target activity of TRPC6 modulators | HEK293 TRPC4/mu-opioid, membrane potential fluorescence | shares compounds with TRPC6 inh | 69% of 2,400 active | AID 488927 | percent change from control (negative = decrease, positive = increase), % at 10 µM;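 active = membrane potential signal moved up or down beyond 5 SD of buffer control wells, in both duplicate plates, actives on both sides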;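 note: plate controls were assay buffer wells for no effect and DAMGO maximal-effect wells for full effect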
TRPC4 ctr inh 2 – second check of whether TRPC6 modulators also affect mouse TRPC4; shares compounds with TRPC6 inh; HEK293 TRPC4/mu-opioid, membrane potential dye fluorescence; stimulated with maximal-effect DAMGO; inhibition, % at 10 µM; 55% of 2,400 active; AID 488928;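 active = drop in membrane potential signal beyond 5 SD of the control wells in both duplicate plates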;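 note: TRPC4 counter screen for TRPC6 hits run under conditions tuned for TRPC6 not TRPC4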
TRPC6 block conf – confirmation of mouse TRPC6 inhibitors; HEK293-TRPC6, membrane potential dye, ACh-evoked depolarization; inhibition, % at 10 µM; shares compounds with TRPC6 inh; AID 488960; 43% of 3,300 active;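 active = fluorescence ratio falls more than 5 SD below the full-stimulation control mean, in both duplicate runs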;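 note: integrated fluorescence ratio of peak minus minimum over baseline after agonist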
TRPC6 act confirm – confirmation of mouse TRPC6 activators. shares compounds with TRPC6 inh. HEK293-TRPC6 membrane potential dye fluorescence, FDSS. activation, % at 10 µM. 11% of 2,800 active. AID 488961;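 active = ratio signal rise beyond 5 SD above unstimulated control wells' mean, seen in both duplicate runs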;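 note: plate controls were buffer EC0 wells for no effect and acetylcholine ECmax response for full effect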
An asterisk follows results filed as active; i = inactive; nt = not tested or not shown.

SMILES	TRPC6 activator	TRPC4 potent	TRPC4 act	TRPC4 block	TRPC6 inh	TRPC4 sel inh 2	TRPC4 spec	HEK293 MPD ctr 2-1	HEK293 MPD ctr-1	HEK293 MPD ctr-2	HEK293 MPD ctr 2-2	TRPC4 ctr mod	TRPC4 ctr inh 2	TRPC6 block conf	TRPC6 act confirm
O=C(NCC1CCCO1)[C@@H]1CSC2c3ccccc3C(=O)N21 (stereo partly specified)	i	i	i	i	-5.4*	nt	nt	nt	nt	i	i	i	i	i	i
Cc1nnc(SCC2=C(C(=O)O)N3C(=O)[C@@H](NC(=O)Cn4cnnn4)[C@H]3SC2)s1	i	i	i	i	i	nt	nt	nt	nt	nt	nt	nt	nt	nt	nt
O=C(NCc1ccc2c(c1)OCO2)c1ccc2c(c1)N(Cc1c(F)cccc1Cl)C(=O)CS2	i	i	i	i	i	nt	nt	nt	nt	nt	nt	nt	nt	nt	nt
CCN(CC)CCNc1c2c(c(C#N)c3nc4ccccc4n13)CCCC2	i	i	i	i	-5.1*	nt	nt	nt	nt	i	i	-18%*	36%*	42%*	i
CCOC(=O)c1c(CNc2ccncc2)n(C)c2cc(Br)c(O)cc12	i	i	i	i	-8.3*	70%*	-27%*	-46%*	-370%*	nt	nt	nt	nt	60%*	i
COc1cc(OC)cc(C(=O)N2CCC(n3c(C)nc4cc(F)ccc43)CC2)c1	20*	i	i	i	i	nt	nt	nt	nt	i	i	i	i	nt	163%*
NCCC(=O)N1c2ccccc2Sc2ccccc21	i	i	i	i	i	nt	nt	nt	nt	nt	nt	nt	nt	nt	nt
Clc1ccc(-c2c[n+]3c(n2-c2ccccc2)SCC3)cc1	i	i	i	i	i	nt	nt	nt	nt	nt	nt	nt	nt	nt	nt
Cc1ccc(C)c(N2CCN(c3ccncc3N)CC2)c1	i	i	i	i	-6.5*	nt	nt	nt	nt	i	i	i	52%*	i	i
O=C(C[n+]1cc(-c2ccc(F)cc2)n2c1CCC2)N1c2ccccc2Sc2ccccc21	i	i	i	i	-7.9*	nt	nt	nt	nt	i	i	i	i	70%*	i
CC(C)N(c1ccccc1)c1ccc(NC(=S)NCCN(C)C)cc1	i	i	i	i	-6.6*	nt	nt	nt	nt	i	i	i	40%*	46%*	i
Nc1c(C(=O)N2CCOCC2)oc2ccccc12	i	i	i	i	-5.4*	nt	nt	nt	nt	i	i	i	i	i	i
CN(CCc1ccccn1)C(=O)Nc1ccc(Cl)cc1	i	i	i	i	i	nt	nt	nt	nt	nt	nt	nt	nt	nt	nt
Cc1cc(NCc2ccccn2)nc2ccccc12	i	i	i	i	-8.9*	49%*	-20%*	i	-292%*	nt	nt	nt	nt	95%*	i
CC(=O)c1ccc(OCC(=O)Nc2ccc3c(c2)CCC3)cc1	i	i	i	i	i	nt	nt	nt	nt	nt	nt	nt	nt	nt	nt
COc1ccc(CN2C(=O)CCCc3ccccc32)cc1	i	i	i	i	-5.7*	nt	nt	nt	nt	i	i	i	i	i	i
COc1ccc(Cn2c(-c3ccc(Br)cc3)c[n+]3ccccc23)cc1	i	i	i	i	-13*	nt	nt	nt	nt	-269%*	i	-47%*	48%*	60%*	i
N=c1c(C(=O)NCC2CCCO2)cc2c(=O)n3ccccc3nc2n1Cc1ccc(F)cc1 (stereo unspecified)	i	i	i	i	-6*	nt	nt	nt	nt	i	i	-9.5%*	48%*	48%*	i
CCCNC(=O)OC[C@H]1O[C@H](CCO/N=C/c2ccc(C(=O)N3[C@H](c4ccc(C)cc4)[C@@H](C)CC[C@H]3C(=O)OC)cc2)C=C[C@@H]1Oc1ccc(OC)cc1	i	i	i	i	i	nt	nt	nt	nt	nt	nt	nt	nt	nt	nt
COc1cc(NC(=O)c2cc([N+](=O)[O-])ccc2NC(=O)CN2CCN(c3ccccn3)CC2)cc(OC)c1	i	10*	i	i	-5.9*	nt	nt	nt	nt	i	i	i	40%*	i	i
CCc1noc(C)c1C(=O)Nc1ccc(S(=O)(=O)N2CCCCC2)cc1	i	i	i	i	i	nt	nt	nt	nt	nt	nt	nt	nt	nt	nt
CCNC(=O)c1cc2c(=O)n3cccc(C)c3nc2n(Cc2ccc(C)cc2)c1=N	i	i	i	i	-6.1*	nt	nt	nt	nt	-146%*	i	-28%*	40%*	i	i
COC(=O)c1ccc(CSc2nc3ccccc3c(=O)n2C)o1	i	i	i	i	i	nt	nt	nt	nt	nt	nt	nt	nt	nt	nt
N#C/C(=C\c1ccc(N2CCOCC2)o1)C(=O)NCCc1ccccc1	14*	i	i	i	i	nt	nt	nt	nt	774%*	135%*	129%*	i	i	96%*
O=C(CCCC1=NS(=O)(=O)c2ccccc2N1)N1CCN(c2ccccc2)CC1	i	i	i	i	-5.7*	nt	nt	nt	nt	i	i	i	i	47%*	nt
O=[N+]([O-])c1cc(C(F)(F)F)ccc1NC1CCN(Cc2ccccc2)CC1	i	i	i	i	i	nt	nt	nt	nt	nt	nt	nt	nt	nt	nt
COC(=O)c1cc2sc(Cl)cc2n1CC(=O)NCCC(C)C	i	i	i	i	i	nt	nt	nt	nt	nt	nt	nt	nt	nt	nt
CCOC(=O)C1=C(c2ccccc2)N(C)C(=O)NC1c1ccc(O)c(OC)c1 (stereo unspecified)	i	i	i	i	-9.2*	i	0.0%*	i	0.0%*	nt	nt	nt	nt	i	i
CCCCCN1C=CC=C/C1=C\C=C(C#N)C#N	15*	i	i	i	-5.3*	nt	nt	nt	nt	712%*	i	i	i	i	100%*
